Assay results pooled from the literature.
Compare with care: the assays were run in different laboratories.
RPS6KA3: Ribosomal protein S6 kinase alpha-3 (RPS6KA3, Homo sapiens, UniProt P51812)
RPS6KA3 C-terminal kinase domain: Ribosomal protein S6 kinase alpha-3, C-terminal kinase domain (RPS6KA3, Homo sapiens, UniProt P51812)
RPS6KA3 N-terminal kinase domain: Ribosomal protein S6 kinase alpha-3, N-terminal kinase domain (RPS6KA3, Homo sapiens, UniProt P51812)

SMILES	target	test	conditions	quantity	result
C#Cc1cc(-c2cc(Nc3nc(N[C@@H](C)c4ccc(F)cn4)ncc3Cl)n[nH]2)ccc1C=O	RPS6KA3	enzyme activity, inhibitor	0.2 µM	inhibition	39.8%
COc1ccc2oc(-c3ccc4nc(N)oc4c3)c/c(=N\c3ccccc3NC(=O)CCN)c2c1	RPS6KA3	binding	1 µM	remaining binding	98%
Cc1cc(O)c(-c2ccc([C@@H](C)CN(C)C)cc2)c2c1[nH]c(=O)c1sccc12	RPS6KA3 C-terminal kinase domain	enzyme activity, inhibitor	0.1 µM	inhibition	-17.5%
N#Cc1ccc(NC(=O)Nc2ccccc2)cc1	RPS6KA3 N-terminal kinase domain	cell-free assay, competition with immobilised ligand	25 µM	remaining binding	90%
CN1CCN(C(=O)c2ccc(NC(=O)Nc3ccc(N(C)c4ccnc(Nc5ccc(CS(C)(=O)=O)cc5)n4)cc3)cc2)CC1	RPS6KA3 C-terminal kinase domain	binding, competition with immobilised ligand	1 µM	remaining binding	86%
CC(C)S(=O)(=O)c1ccc2nccc(Nc3ccc4sc(C5CCCC5)nc4c3)c2c1	RPS6KA3	enzyme activity, inhibitor	1 µM	activity vs control	113%
CCCCC(=O)Nc1ccc(-c2ccc3ncn(CCC)c(=O)c3c2)cn1	RPS6KA3 C-terminal kinase domain	binding, competition with immobilised ligand	0.5 µM	remaining binding	99%
COc1ccc2[nH]c3c4[nH]c5ccc(OC)cc5c4c4c(c3c2c1)C(=O)NC4=O	RPS6KA3 N-terminal kinase domain	binding, competition with immobilised ligand	1 µM	remaining binding	21%
